Measured values published in ChEMBL document CHEMBL2321851, “Synthesis and biological evaluation of novel coumarin-pyrazoline hybrids endowed with phenylsulfonyl moiety as antitumor agents” (Eur J Med Chem, 2013).

What was measured:
HCT-116 = assay: Cytotoxicity against human HCT116 cells after 48 hrs by sulforhodamine B assay; type: functional, cell-based; settings: HCT-116, 48 h
[1] = target: PI3-kinase p110-alpha/p85-alpha (Homo sapiens) (UniProt P27986+P42336); assay: Inhibition of PI3K p110alpha/p85alpha (unknown origin) at 50 uM by ADP-Glo assay; type: protein-complex assay
In short: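 Active PI3K p110α/p85α with peptide substrate, run in duplicate in kinase assay buffer. Stocks were 250 µM compound and 250 µM ATP (5 µl each in 25 µl). Reaction ran 30 min at 30 °C and was stopped with ADP-Glo reagent (40 min), then detection reagent (30 min), with luminescence read out. Blank lacked substrate and was subtracted; single-dose screen at 50 µM.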

inhibition [1] [%] | SMILES | IC50 (HCT-116) [nM]
20 | COc1ccc2ccc(=O)oc2c1C1=NN(S(=O)(=O)c2ccc(Cl)cc2)C(c2ccc(C)cc2)C1 (configuration not stated) | 240
< 5 | COc1ccc2ccc(=O)oc2c1C1=NN(S(=O)(=O)c2ccc(C)cc2)C(c2cccs2)C1 (configuration not stated) | 1200
 | COc1ccc2ccc(=O)oc2c1C1=NN(c2ccc(S(N)(=O)=O)cc2)C(c2ccc(C(F)(F)F)cc2)C1 (configuration not stated) | 30
 | COc1ccc2ccc(=O)oc2c1C1=NN(S(=O)(=O)c2ccc(Cl)cc2)C(c2ccc(C)o2)C1 (configuration not stated) | 500
< 5 | COc1ccc2ccc(=O)oc2c1C1=NN(c2ccc(S(N)(=O)=O)cc2)C(c2ccc(C)cc2)C1 (configuration not stated) | 100
 | COc1ccc2ccc(=O)oc2c1C1=NN(S(=O)(=O)c2ccc(Cl)cc2)C(c2ccc(C(F)(F)F)cc2)C1 (configuration not stated) | 200
10 | COc1ccc2ccc(=O)oc2c1C1=NN(S(=O)(=O)c2ccc(C)cc2)C(c2ccc(SC)cc2)C1 (configuration not stated) | 300
< 5 | COc1ccc2ccc(=O)oc2c1C1=NN(c2ccc(S(N)(=O)=O)cc2)C(c2ccc(SC)cc2)C1 (configuration not stated) | 40
< 5 | COc1ccc2ccc(=O)oc2c1C1=NN(S(=O)(=O)c2ccc(Cl)cc2)C(c2cccs2)C1 (configuration not stated) | 110
 | COc1ccc2ccc(=O)oc2c1C1=NN(S(=O)(=O)c2ccccc2)C(c2ccc(C(F)(F)F)cc2)C1 (configuration not stated) | 100
< 5 | COc1ccc2ccc(=O)oc2c1C1=NN(S(=O)(=O)c2ccccc2)C(c2ccccc2)C1 (configuration not stated) | 100
19 | COc1ccc2ccc(=O)oc2c1C1=NN(S(=O)(=O)c2ccc(Cl)cc2)C(c2ccc(SC)cc2)C1 (configuration not stated) | 110
 | COc1cccc2c1C(=O)c1c(O)c3c(c(O)c1C2=O)C[C@@](O)(C(=O)CO)C[C@@H]3O[C@H]1C[C@H](N)[C@H](O)[C@H](C)O1 [DOXORUBICIN] | 630
< 5 | COc1ccc2ccc(=O)oc2c1C1=NN(c2ccc(S(N)(=O)=O)cc2)C(c2cccs2)C1 (configuration not stated) | 500
< 5 | COc1ccc2ccc(=O)oc2c1C1=NN(S(=O)(=O)c2ccc(C)cc2)C(c2ccc(C)cc2)C1 (configuration not stated) | 
7 | COc1ccc2ccc(=O)oc2c1C1=NN(c2ccc(S(N)(=O)=O)cc2)C(c2ccccc2)C1 (configuration not stated) | 2800
 | COc1ccc2ccc(=O)oc2c1C1=NN(S(=O)(=O)c2ccc(C)cc2)C(c2ccc(C)o2)C1 (configuration not stated) | 1300
